# From ChEMBL document CHEMBL1132804, “Inhibitors of src tyrosine kinase: the preparation and structure-activity relationship of 4-anilino-3-cyanoquinolines and 4-anilinoquinazolines” (Bioorg Med Chem Lett, 2000)
# Target: T1, Proto-oncogene tyrosine-protein kinase Src (Homo sapiens, UniProt P12931)
# Assay: Inhibition of Src kinase at 100 nM ATP
# Method in brief: (§1)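 ATP-dependence study in the same ELISA format. Human c-Src protein (3 units/reaction) and cdc2 substrate peptide were in Tris-HCl pH 7.5 buffer with MgCl₂, EGTA and Na₃VO₄. Compound preincubation was 10 min at 30 °C. The reaction was started with ATP at four final levels (100, 500, 1000, 5000), run 1 h at 30 °C and stopped with EDTA. IC50 was determined at each ATP level.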
# T1 sequence (P12931 2-536 limits assumed): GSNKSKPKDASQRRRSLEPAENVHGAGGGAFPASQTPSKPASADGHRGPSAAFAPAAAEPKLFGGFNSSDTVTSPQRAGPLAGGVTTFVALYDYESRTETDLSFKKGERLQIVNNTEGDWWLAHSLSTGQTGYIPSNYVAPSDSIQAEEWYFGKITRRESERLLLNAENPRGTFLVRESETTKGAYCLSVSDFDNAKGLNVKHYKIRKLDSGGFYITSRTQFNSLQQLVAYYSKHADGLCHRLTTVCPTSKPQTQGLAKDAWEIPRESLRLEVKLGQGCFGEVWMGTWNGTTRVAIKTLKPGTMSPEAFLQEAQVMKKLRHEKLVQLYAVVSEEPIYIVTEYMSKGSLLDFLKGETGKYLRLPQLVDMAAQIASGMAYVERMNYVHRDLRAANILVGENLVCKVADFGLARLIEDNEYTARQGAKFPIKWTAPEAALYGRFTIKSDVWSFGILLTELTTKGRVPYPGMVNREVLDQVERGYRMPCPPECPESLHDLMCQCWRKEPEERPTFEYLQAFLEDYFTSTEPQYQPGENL
row,IC50,Compound
1,0.034 µM,COc1cc2ncc(C#N)c(Nc3cc(OC)c(OC)c(OC)c3)c2cc1OC

# Target: T1, Proto-oncogene tyrosine-protein kinase Src
# Assay: Inhibition of Src kinase at 1000 nM ATP
# Method in brief: as §1
row,IC50,Compound
1,0.19 µM,COc1cc2ncc(C#N)c(Nc3cc(OC)c(OC)c(OC)c3)c2cc1OC

# Target: T1, Proto-oncogene tyrosine-protein kinase Src
# Assay: Inhibition of Src kinase at 500 nM ATP
# Method in brief: as §1
row,IC50,Compound
1,0.108 µM,COc1cc2ncc(C#N)c(Nc3cc(OC)c(OC)c(OC)c3)c2cc1OC

# Target: T1, Proto-oncogene tyrosine-protein kinase Src
# Assay: In vitro inhibition of c-src tyrosine kinase.
# Method in brief: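 ELISA tyrosine kinase kit format. ATP was then added to start the reaction, which ran 1 h at 30 °C and was stopped with EDTA. Duplicate testing; IC50 is the average of two determinations.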
row,Compound,IC50
1,CCOc1c(OC)cc(Nc2ncnc3cc(OC)c(OC)cc23)cc1OC,0.34 µM
2,CCCCCCCCCCCCOc1c(OC)cc(Nc2ncnc3cc(OC)c(OC)cc23)cc1OC,5.2 µM
3,CCCCOc1c(OC)cc(Nc2ncnc3cc(OC)c(OC)cc23)cc1OC,0.49 µM
4,COc1ccc(Nc2c(C#N)cnc3cc(OC)c(OC)cc23)cc1OC,0.95 µM
5,COc1cc2ncnc(Nc3cc(OC)c(OC(C)C)c(OC)c3)c2cc1OC,0.83 µM
6,COc1cc2ncc(CO)c(Nc3cc(OC)c(OC)c(OC)c3)c2cc1OC,> 10 µM
7,COc1cc2ncc(C#N)c(Nc3cc(OC)c(OC)c(OC)c3C)c2cc1OC,0.47 µM
8,COc1cc(Nc2c(C#N)cnc3cc(OC)c(OC)cc23)cc(OC)c1,0.98 µM
9,CCOC(=O)c1cnc2cc(OC)c(OC)cc2c1Nc1cc(OC)c(OC)c(OC)c1,> 10 µM
10,COc1cc2ncnc(Nc3cc(OC)c(OC(C)(C)C)c(OC)c3)c2cc1OC,2.7 µM

# Molecules with a lower IC50, results first:
row,IC50,Compound
1,0.17 µM,COc1cc2ncc(C#N)c(Nc3cc(OC)c(OC)c(OC)c3Br)c2cc1OC
2,0.063 µM,CCOc1c(OC)cc(Nc2c(C#N)cnc3cc(OC)c(OC)cc23)cc1OC
3,0.2 µM,COc1cc2nccc(Nc3cc(OC)c(OC)c(OC)c3)c2cc1OC
4,0.0055 µM,COc1cc2c(Nc3cc(OC)c(OC)c(OC)c3)c(C#N)cnc2cc1OCCCN1CCC(O)CC1
5,0.28 µM,COc1cc2ncnc(Nc3cc(OC)c(OC)c(OC)c3)c2cc1OC
6,0.11 µM,COc1cc2ncc(C#N)c(Nc3cc(OC)c(OC(C)C)c(OC)c3)c2cc1OC
7,0.035 µM,COc1cc2ncc(C#N)c(Nc3cc(OC)c(OC)c(OC)c3)c2cc1OC
8,0.29 µM,COc1cc2ncc(C#N)c(Oc3cc(OC)c(OC)c(OC)c3)c2cc1OC
9,0.0053 µM,COc1cc2c(Nc3cc(OC)c(OC)c(OC)c3)c(C#N)cnc2cc1OCCCN1CCCCC1
10,0.18 µM,CCCCCCCCCCCCOc1c(OC)cc(Nc2c(C#N)cnc3cc(OC)c(OC)cc23)cc1OC

# Target: T1, Proto-oncogene tyrosine-protein kinase Src
# Assay: Inhibition of Src kinase at 5000 nM ATP
# Method in brief: as §1
row,IC50,Compound
1,0.65 µM,COc1cc2ncc(C#N)c(Nc3cc(OC)c(OC)c(OC)c3)c2cc1OC
